Active and inactive are the calls of the source. The calls are words filed in the database; no cut-off is given here.
Experiments:
HeLa [1] = assay: Antiproliferative activity against human HeLa cells at 20 uM after 24 hrs by Trypan blue assay; type: functional
Method in brief: (§1)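 10^5 cells (HeLa in DMEM/10% FCS; primary normal keratinocytes from hysterectomy tissue, trypsin-EDTA dispersed, in K-SFM with EGF, pituitary hormone) treated 24 h with 20 μM inhibitor or DMSO; trypsinized and counted with trypan blue in a counting chamber; cell numbers as percentage of DMSO control; mean ± SD, three independent experiments.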

Ca-Ski [2] = assay: Antiproliferative activity against human CaSki cells at 20 uM after 24 hrs by [3H]thymidine incorporation assay relative to control; type: functional
Method in brief: (§2)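 5×10^4 cells in DMEM complete medium exposed 24 h to 20 μM inhibitor or DMSO vehicle; [3H]thymidine ([…]) added for final 4 h, cells harvested onto glass fiber filters, radioactivity by scintillation counting; expressed relative to DMSO control; mean ± SD of three independent experiments.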

[3] = biological target: T1, Tyrosine-protein phosphatase non-receptor type 7 (Homo sapiens, UniProt P35236); assay: Inhibition of recombinant HePTP
T1 sequence (P35236 whole entry): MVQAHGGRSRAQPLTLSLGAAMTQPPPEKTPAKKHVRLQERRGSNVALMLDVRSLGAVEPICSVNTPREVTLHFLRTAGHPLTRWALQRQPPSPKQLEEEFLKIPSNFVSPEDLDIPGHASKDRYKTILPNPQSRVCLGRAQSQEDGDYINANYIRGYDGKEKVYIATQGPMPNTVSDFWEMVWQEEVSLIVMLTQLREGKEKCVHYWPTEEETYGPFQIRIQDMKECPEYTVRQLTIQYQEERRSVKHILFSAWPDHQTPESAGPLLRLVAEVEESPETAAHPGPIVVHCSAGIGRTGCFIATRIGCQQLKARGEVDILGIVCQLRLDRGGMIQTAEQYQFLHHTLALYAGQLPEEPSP

Ca-Ski [4] = assay: Induction of apoptosis in human CaSki cells assessed as apoptotic cells at 20 uM after 24 hrs by annexin V/propidium iodide based flow cytometry; type: functional, cell-based
Method in brief: (§3)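 10^5 cells in DMEM/10% FCS incubated 24 h with 20 μM inhibitor or DMSO, trypsinized; half of cells stained with AnnexinV-FITC and propidium iodide, analysed by flow cytometry; live cells taken as AnnexinV- and PI-negative; mean ± SD from three independent experiments.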

[5] = biological target: Dual specificity protein phosphatase 3 (Homo sapiens, UniProt P51452); assay: Inhibition of recombinant vaccina H1-related phosphatase
[6] = biological target: T2, Dual specificity protein phosphatase 1 (Homo sapiens, UniProt P28562); assay: Inhibition of recombinant MKP1
T2 sequence (P28562 whole entry): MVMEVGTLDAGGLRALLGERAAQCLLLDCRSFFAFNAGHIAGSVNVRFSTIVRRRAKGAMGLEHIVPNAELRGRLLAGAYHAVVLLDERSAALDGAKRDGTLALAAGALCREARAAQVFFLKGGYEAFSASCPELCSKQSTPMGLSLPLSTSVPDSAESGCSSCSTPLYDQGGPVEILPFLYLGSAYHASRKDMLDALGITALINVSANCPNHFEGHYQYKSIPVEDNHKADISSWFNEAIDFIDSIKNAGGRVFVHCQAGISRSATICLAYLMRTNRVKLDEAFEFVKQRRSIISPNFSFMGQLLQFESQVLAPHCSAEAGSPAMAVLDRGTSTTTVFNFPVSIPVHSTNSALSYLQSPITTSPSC

HeLa [7] = assay: Induction of apoptosis in human HeLa cells assessed as apoptotic cells at 20 uM after 24 hrs by annexin V/propidium iodide based flow cytometry; type: functional, cell-based; method in brief: as §3
[8] = biological target: T3, Receptor-type tyrosine-protein phosphatase C (Homo sapiens, UniProt P08575); assay: Inhibition of recombinant CD45
T3 sequence (P08575 whole entry): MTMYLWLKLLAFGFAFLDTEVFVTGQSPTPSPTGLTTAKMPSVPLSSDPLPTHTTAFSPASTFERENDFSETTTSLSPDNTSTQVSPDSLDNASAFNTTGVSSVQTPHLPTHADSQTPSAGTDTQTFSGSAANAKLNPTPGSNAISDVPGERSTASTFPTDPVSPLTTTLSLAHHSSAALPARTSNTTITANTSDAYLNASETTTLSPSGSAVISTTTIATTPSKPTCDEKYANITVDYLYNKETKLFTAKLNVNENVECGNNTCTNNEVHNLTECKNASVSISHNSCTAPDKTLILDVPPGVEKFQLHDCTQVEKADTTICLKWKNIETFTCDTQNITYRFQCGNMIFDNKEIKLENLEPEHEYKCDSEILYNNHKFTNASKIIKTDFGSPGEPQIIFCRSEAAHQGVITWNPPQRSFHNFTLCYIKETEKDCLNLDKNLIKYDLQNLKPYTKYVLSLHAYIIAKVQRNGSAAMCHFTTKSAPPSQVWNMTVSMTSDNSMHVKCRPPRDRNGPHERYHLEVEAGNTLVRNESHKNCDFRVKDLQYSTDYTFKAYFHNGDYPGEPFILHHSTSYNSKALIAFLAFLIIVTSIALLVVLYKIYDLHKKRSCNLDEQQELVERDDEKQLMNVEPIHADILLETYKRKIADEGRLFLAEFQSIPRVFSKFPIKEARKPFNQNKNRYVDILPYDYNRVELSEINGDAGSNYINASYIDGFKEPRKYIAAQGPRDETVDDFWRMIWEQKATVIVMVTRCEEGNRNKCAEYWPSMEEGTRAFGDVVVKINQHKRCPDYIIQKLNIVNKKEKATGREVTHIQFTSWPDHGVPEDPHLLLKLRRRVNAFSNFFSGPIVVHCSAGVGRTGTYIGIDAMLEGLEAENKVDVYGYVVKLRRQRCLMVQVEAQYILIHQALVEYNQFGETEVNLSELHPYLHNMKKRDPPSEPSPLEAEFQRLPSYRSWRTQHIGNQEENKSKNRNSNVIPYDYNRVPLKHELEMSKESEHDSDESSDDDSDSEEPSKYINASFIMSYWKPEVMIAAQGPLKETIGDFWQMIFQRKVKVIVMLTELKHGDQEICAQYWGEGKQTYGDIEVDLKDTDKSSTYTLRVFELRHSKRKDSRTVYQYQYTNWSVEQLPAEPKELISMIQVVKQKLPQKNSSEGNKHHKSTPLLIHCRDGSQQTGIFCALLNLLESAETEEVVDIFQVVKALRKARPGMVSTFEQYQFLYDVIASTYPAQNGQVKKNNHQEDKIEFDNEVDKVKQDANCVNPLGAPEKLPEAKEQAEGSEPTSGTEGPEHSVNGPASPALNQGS

[9] = biological target: T4, M-phase inducer phosphatase 1 (Homo sapiens, UniProt P30304); assay: Inhibition of recombinant Cdc25a
T4 sequence (P30304 whole entry): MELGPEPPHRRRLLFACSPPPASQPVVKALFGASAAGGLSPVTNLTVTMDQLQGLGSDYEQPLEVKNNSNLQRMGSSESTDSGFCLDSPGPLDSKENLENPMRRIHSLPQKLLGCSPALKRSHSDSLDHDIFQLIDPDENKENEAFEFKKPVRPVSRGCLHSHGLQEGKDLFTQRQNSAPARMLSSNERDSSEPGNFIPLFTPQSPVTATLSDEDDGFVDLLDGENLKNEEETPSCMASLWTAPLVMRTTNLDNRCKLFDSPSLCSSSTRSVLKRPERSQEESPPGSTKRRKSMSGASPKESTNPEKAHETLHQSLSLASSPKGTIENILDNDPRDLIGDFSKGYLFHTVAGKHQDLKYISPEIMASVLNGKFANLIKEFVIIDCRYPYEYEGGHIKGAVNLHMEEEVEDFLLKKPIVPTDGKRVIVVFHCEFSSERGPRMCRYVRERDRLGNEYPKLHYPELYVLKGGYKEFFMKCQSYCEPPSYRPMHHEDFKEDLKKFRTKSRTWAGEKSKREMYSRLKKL

[10] = biological target: T5, Tyrosine-protein phosphatase non-receptor type 1 (Homo sapiens, UniProt P18031); assay: Inhibition of recombinant PTP1B
T5 sequence (P18031 whole entry): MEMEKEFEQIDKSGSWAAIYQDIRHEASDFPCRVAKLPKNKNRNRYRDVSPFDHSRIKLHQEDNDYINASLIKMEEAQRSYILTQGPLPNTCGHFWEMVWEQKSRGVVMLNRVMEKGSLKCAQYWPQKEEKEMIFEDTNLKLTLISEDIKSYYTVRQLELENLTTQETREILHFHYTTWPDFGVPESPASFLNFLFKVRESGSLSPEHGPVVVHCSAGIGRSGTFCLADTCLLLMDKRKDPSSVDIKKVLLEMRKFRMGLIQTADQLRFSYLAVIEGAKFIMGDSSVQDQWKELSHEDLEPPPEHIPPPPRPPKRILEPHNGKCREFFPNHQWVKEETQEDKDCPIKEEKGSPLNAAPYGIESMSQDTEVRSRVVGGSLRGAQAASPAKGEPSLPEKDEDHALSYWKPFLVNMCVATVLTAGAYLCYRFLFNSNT

HeLa [11] = assay: Antiproliferative activity against human HeLa cells at 20 uM after 24 hrs by [3H]thymidine incorporation assay relative to control; type: functional; method in brief: as §2
Keratinocyte = assay: Cytotoxicity against human keratinocytes at 20 uM after 24 hrs by Trypan blue assay; type: functional, cell-based; method in brief: as §1

Dual specificity protein phosphatase 3, sequence (P51452 whole entry): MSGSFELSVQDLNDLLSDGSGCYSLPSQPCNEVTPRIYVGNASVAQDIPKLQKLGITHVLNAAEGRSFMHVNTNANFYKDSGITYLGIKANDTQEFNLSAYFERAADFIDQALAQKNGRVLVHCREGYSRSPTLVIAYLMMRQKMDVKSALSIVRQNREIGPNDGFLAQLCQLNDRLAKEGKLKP

O=C1/C(=C/c2cn(-c3ccccc3)nc2-c2ccc(OCc3ccccc3Cl)cc2)SC(=S)N1CCS(=O)(=O)O
Activity (HeLa [1]): Active
Activity (Ca-Ski [2]): >50%
IC50 [3]: 1200 nM
Activity (Ca-Ski [4]): inactive
IC50 [5]: 71 nM
IC50 [6]: 470 nM
Activity (HeLa [7]): inactive
IC50 [8]: 300 nM
IC50 [9]: 3400 nM
IC50 [10]: 590 nM
Activity (HeLa [11]): <=30%

O=C1/C(=C/c2cn(-c3ccccc3)nc2-c2ccc(OCc3ccccc3)cc2)SC(=S)N1CCS(=O)(=O)O
Activity (HeLa [1]): Active
Activity (Ca-Ski [2]): >50%
IC50 [3]: 1500 nM
IC50 [10]: 1800 nM
Activity (HeLa [11]): <=30%

O=C1/C(=C/c2cn(-c3ccccc3)nc2-c2ccc(OCc3ccccc3F)cc2)SC(=S)N1CCS(=O)(=O)O
Activity (HeLa [1]): >50%
Activity (Ca-Ski [2]): 74%
IC50 [3]: 870 nM
Activity (Ca-Ski [4]): inactive
IC50 [6]: 520 nM
Activity (HeLa [7]): inactive
IC50 [8]: 500 nM
IC50 [9]: 2800 nM
IC50 [10]: 420 nM
Activity (HeLa [11]): 58%

O=C1/C(=C/c2cn(-c3ccccc3)nc2-c2ccc(S(=O)(=O)N3CCCCC3)cc2)SC(=S)N1CCS(=O)(=O)O
Activity (HeLa [1]): Active
Activity (Ca-Ski [2]): >50%
IC50 [3]: 2400 nM
IC50 [6]: 2800 nM
IC50 [8]: 1800 nM
IC50 [9]: > 10000 nM
IC50 [10]: 2200 nM
Activity (HeLa [11]): <=30%

O=C1/C(=C/c2cn(-c3ccccc3)nc2-c2ccc(OCc3ccc(Cl)cc3)cc2)SC(=S)N1CCS(=O)(=O)O
Activity (HeLa [1]): Active
Activity (Keratinocyte): Not toxic
Activity (Ca-Ski [2]): >50%
IC50 [9]: 2400 nM
Activity (HeLa [11]): <=30%

— ChEMBL document CHEMBL1156736, “Multidentate small-molecule inhibitors of vaccinia H1-related (VHR) phosphatase decrease proliferation of cervix cancer cells” (J Med Chem, 2009)
